Test results reported in ChEMBL document CHEMBL3392996, “Non-transpeptidase binding arylthioether β-lactams active against Mycobacterium tuberculosis and Moraxella catarrhalis” (2015).
Converted amounts (≈) assume the structure as drawn. The source made the active and inactive calls. No cut-off for these calls is given here.

Legend:
[1] = test system: Citrobacter freundii; experiment: Antimicrobial activity against extended spectrum beta-lactamase producing Citrobacter freundii Citro 314 incubated for 48 hrs by microdilution broth method; type: functional, organism-based
Procedure, shortened: (§1)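 Stocks in DMSO were diluted at least 10-fold into Mueller-Hinton broth, then 2-fold serially diluted in MH from 500 to 15.6 μg/ml. Bacteria were added, with DMSO-only dilution controls, and incubated at 37 °C for 48 h. Growth was scored at 24 and 48 h. MIC was the lowest concentration with no growth. Run in quadruplicate.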

[2] = test system: Klebsiella pneumoniae; experiment: Antimicrobial activity against AmpC producing Klebsiella pneumoniae MISC 304 incubated for 48 hrs by microdilution broth method; type: functional, organism-based; procedure, shortened: as §1
[3] = test system: Acinetobacter baumannii; experiment: Antimicrobial activity against extended spectrum beta-lactamase and carbapenemase producing Acinetobacter baumannii L186 incubated for 48 hrs by microdilution broth method; type: functional, organism-based; procedure, shortened: as §1
[4] = test system: Escherichia coli; experiment: Antimicrobial activity against extended spectrum beta-lactamase producing Escherichia coli MISC 262 incubated for 48 hrs by microdilution broth method; type: functional, organism-based; procedure, shortened: as §1
[5] = test system: Escherichia coli; experiment: Antimicrobial activity against broad spectrum beta-lactamase producing Escherichia coli GB 8 incubated for 48 hrs by microdilution broth method; type: functional, organism-based; procedure, shortened: as §1
[6] = test system: Enterococcus faecalis; experiment: Antimicrobial activity against Enterococcus faecalis ATCC 29212 incubated for 48 hrs by microdilution broth method; type: functional, organism-based; procedure, shortened: as §1
[7] = test system: Moraxella catarrhalis; experiment: Antimicrobial activity against Moraxella catarrhalis clinical isolates incubated for 48 hrs by microdilution broth method; type: functional; procedure, shortened: as §1
[8] = test system: Citrobacter freundii; experiment: Antimicrobial activity against AmpC producing Citrobacter freundii CITRO 21 incubated for 48 hrs by microdilution broth method; type: functional, organism-based; procedure, shortened: as §1
[9] = test system: Escherichia coli; experiment: Antimicrobial activity against broad spectrum beta-lactamase producing Escherichia coli MISC 206 incubated for 48 hrs by microdilution broth method; type: functional, organism-based; procedure, shortened: as §1
[10] = test system: Escherichia coli; experiment: Antimicrobial activity against Escherichia coli ATCC 25922 incubated for 48 hrs by microdilution broth method; type: functional, organism-based; procedure, shortened: as §1
[11] = test system: Acinetobacter baumannii; experiment: Antimicrobial activity against extended spectrum beta-lactamase and carbapenemase producing Acinetobacter baumannii L185 incubated for 48 hrs by microdilution broth method; type: functional, organism-based; procedure, shortened: as §1
[12] = test system: Mycobacterium tuberculosis; experiment: Antimicrobial activity against Mycobacterium tuberculosis H37Rv incubated for 48 hrs by microdilution broth method; type: functional
[13] = test system: Klebsiella pneumoniae; experiment: Antimicrobial activity against extended spectrum beta-lactamase and carbapenemase producing Klebsiella pneumoniae ESBL L174 incubated for 48 hrs by microdilution broth method; type: functional, organism-based; procedure, shortened: as §1
[14] = test system: Moraxella catarrhalis; experiment: Bactericidal activity against Moraxella catarrhalis clinical isolates incubated for 48 hrs by microdilution broth method and standard plating method; type: functional
Procedure, shortened: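 Broth microdilution in Mueller-Hinton broth, 2-fold series from 500 to 15.6 μg/ml, with DMSO-only controls, 37 °C for 48 h. Wells showing no growth were plated (10 μL) on MH agar. MBC was the lowest concentration giving no growth on plating. Run in quadruplicate.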

[15] = test system: Pseudomonas aeruginosa; experiment: Antimicrobial activity against Pseudomonas aeruginosa ATCC 27853 incubated for 48 hrs by microdilution broth method; type: functional, organism-based; procedure, shortened: as §1
[16] = test system: Acinetobacter baumannii; experiment: Antimicrobial activity against extended spectrum beta-lactamase and carbapenemase producing Acinetobacter baumannii L187 incubated for 48 hrs by microdilution broth method; type: functional, organism-based; procedure, shortened: as §1
[17] = test system: Escherichia coli; experiment: Antimicrobial activity against extended spectrum beta-lactamase and carbapenemase producing Escherichia coli ESBL L108 incubated for 48 hrs by microdilution broth method; type: functional, organism-based; procedure, shortened: as §1
[18] = test system: Klebsiella pneumoniae; experiment: Antimicrobial activity against extended spectrum beta-lactamase and carbapenemase producing Klebsiella pneumoniae KPC L133 incubated for 48 hrs by microdilution broth method; type: functional, organism-based; procedure, shortened: as §1
[19] = test system: Escherichia coli; experiment: Antimicrobial activity against extended spectrum beta-lactamase and carbapenemase producing Escherichia coli ESBL L109 incubated for 48 hrs by microdilution broth method; type: functional, organism-based; procedure, shortened: as §1
[20] = test system: Klebsiella pneumoniae; experiment: Antimicrobial activity against AmpC producing Klebsiella pneumoniae KLEB 249 incubated for 48 hrs by microdilution broth method; type: functional, organism-based; procedure, shortened: as §1
[21] = test system: Staphylococcus aureus; experiment: Antimicrobial activity against Staphylococcus aureus ATCC 25923 incubated for 48 hrs by microdilution broth method; type: functional, organism-based; procedure, shortened: as §1
[22] = test system: Stenotrophomonas maltophilia; experiment: Antimicrobial activity against metallo beta-lactamases producing Stenotrophomonas maltophilia GM24 incubated for 48 hrs by microdilution broth method; type: functional, organism-based; procedure, shortened: as §1

Structure (SMILES)	MIC [1]	MIC [2]	MIC [3]	MIC [4]	MIC [5]	MIC [6]	MIC [7]	MIC [8]	MIC [9]	MIC [10]	MIC [11]	MIC [12]	MIC [13]	MBC [14]	MIC [15]	MIC [16]	MIC [17]	MIC [18]	MIC [19]	MIC [20]	further results
O=C1CC(Sc2ccc(C(F)(F)F)cc2)N1C(=O)NCc1ccccc1 (racemic)	inactive	inactive	inactive	inactive	inactive	inactive	1.62 µg/mL (≈ 4.27 µM)	inactive	inactive	inactive	inactive	12.5 µg/mL (≈ 32.9 µM)	inactive	12.5 µg/mL (≈ 32.9 µM)	inactive	inactive	inactive	inactive	inactive	inactive	MIC [21]: inactive; MIC [22]: inactive
O=C1CC(Sc2ccc(F)cc2)N1C(=O)NCc1ccccc1 (racemic)	inactive	inactive	inactive	inactive	inactive	inactive	25 µg/mL (≈ 75.7 µM)	inactive	inactive	inactive	inactive	6.25 µg/mL (≈ 18.9 µM)	inactive	25 µg/mL (≈ 75.7 µM)	inactive	inactive	inactive	inactive	inactive	inactive	MIC [21]: inactive; MIC [22]: inactive
O=C1CC(Sc2ccccc2F)N1C(=O)NCc1ccccc1 (racemic)	inactive	inactive	inactive	inactive	inactive	inactive	25 µg/mL (≈ 75.7 µM)	inactive	inactive	inactive	inactive	3.13 µg/mL (≈ 9.47 µM)	inactive	50 µg/mL (≈ 151 µM)	inactive	inactive	inactive	inactive	inactive	inactive	MIC [21]: inactive; MIC [22]: inactive
O=C1CC(Sc2ccc(F)c(F)c2)N1C(=O)NCc1ccccc1 (racemic)	inactive	inactive	inactive	inactive	inactive	inactive	12.5 µg/mL (≈ 35.9 µM)	inactive	inactive	inactive	inactive	6.25 µg/mL (≈ 17.9 µM)	inactive	25 µg/mL (≈ 71.8 µM)	inactive	inactive	inactive	inactive	inactive	inactive	MIC [21]: inactive; MIC [22]: inactive
O=C1CC(Sc2ccccc2)N1C(=O)NCc1ccccc1 (racemic)	inactive	inactive	inactive	inactive	inactive	inactive	12.5 µg/mL (≈ 40 µM)	inactive	inactive	inactive	inactive	6.25 µg/mL (≈ 20 µM)	inactive	12.5 µg/mL (≈ 40 µM)	inactive	inactive	inactive	inactive	inactive	inactive	MIC [21]: inactive; MIC [22]: inactive
O=C1CC(Sc2cc(C(F)(F)F)cc(C(F)(F)F)c2)N1C(=O)NCc1ccccc1 (racemic)	inactive	inactive	inactive	inactive	inactive	inactive	6.25 µg/mL (≈ 13.9 µM)	inactive	inactive	inactive	inactive	6.25 µg/mL (≈ 13.9 µM)	inactive	6.25 µg/mL (≈ 13.9 µM)	inactive	inactive	inactive	inactive	inactive	inactive	MIC [21]: inactive; MIC [22]: inactive
O=C1CC(Sc2cccc(C(F)(F)F)c2)N1C(=O)NCc1ccccc1 (racemic)	inactive	inactive	inactive	inactive	inactive	inactive	3.12 µg/mL (≈ 8.22 µM)	inactive	inactive	inactive	inactive	25 µg/mL (≈ 65.7 µM)	inactive	6.25 µg/mL (≈ 16.4 µM)	inactive	inactive	inactive	inactive	inactive	inactive	MIC [21]: inactive; MIC [22]: inactive
